Measured values reported in ChEMBL document CHEMBL5260803, “Discovery of Novel, Orally Bioavailable β-Amino Acid Azaindole Inhibitors of Influenza PB2” (ACS Med Chem Lett, 2017).
pEC50: −log10 of the molar value.

What was measured:
Format in all cases: functional, organism-based
[1] = tested on: Influenza A virus; assay: Antiviral activity against oseltamivir resistant Influenza A virus A/Georgia/20/2006 (H1N1) infected in MDCK cells incubated for 72 hrs by cell protection assay
Procedure, shortened: (§1)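 MDCK cells incubated with test compound and influenza A virus for 72 h. EC50 is the concentration giving 50% cell protection, reported as the mean of N=3. Oseltamivir resistant or sensitive status was assigned by externally validated phenotypic or genetic analysis.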

[2] = tested on: Influenza A virus; assay: Antiviral activity against oseltamivir resistant Influenza A virus A/Texas/12/2007 (H3N2) infected in MDCK cells incubated for 72 hrs by cell protection assay; procedure, shortened: as §1
[3] = tested on: Influenza A virus; assay: Antiviral activity against oseltamivir resistant Influenza A virus A/Texas/48/2009 (H1N1) infected in MDCK cells incubated for 72 hrs by cell protection assay; procedure, shortened: as §1

Question: How did the pEC50 [1] turn out when `CC(C)(C)[C@@H](CC(=O)O)Nc1nc(-c2c[nH]c3ncc(F)cc23)ncc1F` was run?
Answer: Its pEC50 is 8.70.

Question: And the pEC50 [2]?
Answer: Its pEC50 is 7.52.

Question: What about the pEC50 [3] of the same compound?
Answer: Its pEC50 is 8.70.
